High-throughput results as filed in PubChem BioAssay.
A selection: hits, their analogues and other compounds. The true share with any hit is near 2.9%.
Calb FLC: C. albicans growth inhibition with fluconazole, primary screen, CaCi-2 strain, Alamar Blue fluorescence. C. albicans CaCi-2 (fluconazole-resistant clinical isolate) + fluconazole, 48 h. growth inhibition, % (no concentration beside the values). 300,000 tested, 0.57% active. AID 1979, 2009;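 active means growth inhibition above about 58% in most replicates, limit read from the data, passing the limit was not always enough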;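 further: all wells also contain fluconazole at 8 µg/ml as a sub-toxic cotreatment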
TAG inh: inhibitors of triacylglycerol accumulation, primary screen, cell-based, uHTS, fluorescence, H9c2 | H9c2 cells, Nile Red lipid (TAG) fluorescence; cells loaded with 200 µM oleic acid | inhibition, % at 12.5 µM | 230,000 tested, 0.66% active;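 active means pattern-corrected inhibition of lipid staining of at least 50% with the nuclear-stain viability signal not falling by more than 50%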
MC4R ag barr: MC4R agonists recruiting beta-arrestin, primary screen, cell-based, luminescence, agonist arm of biased-ligand search | Melanocortin receptor 4 (Homo sapiens), P32245 | U2OS MC4R beta-arrestin complementation; percent of melanotan II response, DMSO zero | activation, % at 8.9 µM | 360,000 tested, 0.98% active | AID 540308, 2011;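 active means activation above a per-plate cutoff, the mean activation of sample wells on that plate plus 3 SD, cut at about 8% in these data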
Target sequence (P32245 whole entry, looked up): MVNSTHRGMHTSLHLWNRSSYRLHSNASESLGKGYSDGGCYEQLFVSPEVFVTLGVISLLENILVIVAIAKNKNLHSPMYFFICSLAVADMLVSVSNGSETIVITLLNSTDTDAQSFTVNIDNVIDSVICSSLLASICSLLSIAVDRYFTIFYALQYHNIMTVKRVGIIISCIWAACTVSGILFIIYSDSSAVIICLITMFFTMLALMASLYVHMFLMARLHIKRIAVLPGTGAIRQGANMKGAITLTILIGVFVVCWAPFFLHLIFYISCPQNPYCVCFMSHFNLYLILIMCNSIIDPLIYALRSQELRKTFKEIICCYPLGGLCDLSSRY
GalR3 antag: GalR3 antagonists in HEK293 cells, primary screen, cell-based, fluorescence readout. inhibition, % at 3 µM. HEK293 GalR3-CNG cAMP membrane potential fluorescence; galR3 body fused to GalR1 C-terminus. AID 651719, 2012. 360,000 tested, 0.44% active. Galanin receptor type 3 (Homo sapiens), O60755;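 active means inhibition above the screen-wide average plus 3 SD, cut at about 13% in these data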;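 further: forskolin and galanin both at EC90 stimulate the cells; cAMP rise reported by CNG channel membrane potential dye signal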
Target sequence (O60755 1-299 limits assumed): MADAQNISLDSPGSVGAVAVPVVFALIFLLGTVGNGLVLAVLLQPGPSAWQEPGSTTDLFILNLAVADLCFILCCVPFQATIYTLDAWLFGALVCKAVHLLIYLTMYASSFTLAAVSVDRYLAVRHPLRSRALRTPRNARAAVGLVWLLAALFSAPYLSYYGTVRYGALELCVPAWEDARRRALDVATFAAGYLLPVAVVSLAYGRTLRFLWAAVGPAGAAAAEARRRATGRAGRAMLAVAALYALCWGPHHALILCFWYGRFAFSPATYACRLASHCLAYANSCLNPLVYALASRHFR
MC4R antagonist: MC4R antagonists of cAMP signaling, primary screen, cell-based, TR-FRET, antagonist arm of biased-ligand search; 360,000 tested, 0.48% active; MC4R-expressing cells, MTII-stimulated cAMP, LANCE TR-FRET; Melanocortin receptor 4 (Homo sapiens), P32245; inhibition, % at 6.5 µM;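 active means inhibition above its plate's cutoff, the mean of tested wells on that plate plus 3 SD, cut at about 29% in these data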
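Assay system: U2OS cells stably expressing human melanocortin 4 receptor (MC4R) / Dosing: 6.5 µM / Timing: compound 30 min, challenge 1 h, detection 1 h / Measured by: Eu-cAMP/anti-cAMP TR-FRET, emission 671 nm / Replicates: singlicate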
Efflux pump mplx: inhibitors of Candida efflux pumps in yeast, primary screen, S. cerevisiae, Nile Red, multiplex; 330,000 tested, 0.44% active; inhibition, % at 10 µM; S. cerevisiae Candida pump triplex;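 active means plate passing quality check with inhibition over a set limit, or well fluorescence over plate mean plus 4 SD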;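 further: Nile Red retained in pooled yeast measured as flow cytometry median fluorescence; higher means more Nile Red kept so more efflux inhibition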
Each line names hits and unclear results; the compound was inactive in the other large screens.

CN1CCN(C(c2ccccn2)c2cc(Cl)c3cccnc3c2O)CC1 (configuration not stated)	Calb FLC 101
Cc1cccc(OCC(=O)Nc2nc3ccc([N+](=O)[O-])cc3s2)c1C	MC4R ag barr 9.1 (no result: TAG inh)
CC1=C(C(=O)Nc2cc(C(=O)N3CCN(c4ccc(Cl)cc4)CC3)ccc2C)SCCO1	none (no result: Calb FLC, Efflux pump mplx)
Cc1nc2ccccc2c(=O)n1Cc1ccco1	none
COC(=O)C1=C(C)N(Cc2ccccc2)C(=NCc2cccc(Cl)c2)N[C@H]1c1cccc(F)c1	TAG inh 120.2, MC4R ag barr 12.8 (no result: Calb FLC, GalR3 antag)
COc1ccc(-c2n[nH]c(C)c2-c2cnn(-c3ccccc3)c2)c(O)c1C	none
CCOC(=O)Cn1c(=O)oc2cc(S(=O)(=O)N3CCCc4ccccc43)ccc21	MC4R antagonist 30
CC(C)(C)C(=O)NC(=S)NNC(=O)C(c1ccccc1)c1ccccc1	Calb FLC 82 (no result: GalR3 antag)
CN(Cc1ccccc1)C(=C(Cl)Cl)C(=C1NCCN1)[N+](=O)[O-]	none (no result: TAG inh, GalR3 antag)
Cc1cccc(NC(=O)/C(C#N)=C\c2ccc(C(=O)O)cc2)c1	none
O=C(Cc1cccc2ccccc12)N/N=C/c1ccc(F)cc1	MC4R ag barr 15 (no result: TAG inh)
CC(NC(=O)CCC(=O)NC(C)C1COc2ccccc2O1)C1COc2ccccc2O1 (configuration not stated)	none (no result: TAG inh, GalR3 antag)
O=C(Cc1ccc(NC(=O)C2CCN(C(=O)C3CCCC3)CC2)cc1)Nc1cccc(C(=O)N2CCCC2)c1	none (no result: Calb FLC, TAG inh, MC4R ag barr, MC4R antagonist, Efflux pump mplx)
CC1(C(=O)NS(=O)(=O)c2cccc(Cl)c2)CCN1C(=O)C/C=C/c1ccccc1 (configuration not stated)	none (no result: Calb FLC, Efflux pump mplx)
COc1ccc(NC(=O)Nc2ccc3c(c2)C(=O)N([C@H](C)CO)C[C@H](C)[C@H](CN(C)C)OCCCC[C@@H](C)O3)cc1	none (no result: Calb FLC, TAG inh, MC4R ag barr, MC4R antagonist, Efflux pump mplx)
COc1cccc(NC(=O)Nc2nc(-c3ccc(OC)c(OC)c3)cs2)c1	MC4R ag barr 18.5 (no result: TAG inh)
Cc1ccc2c(cnn2C(=O)CCCC(=O)NCc2ccc(Cl)cc2)c1	MC4R ag barr 8.6 (no result: GalR3 antag)
CCOC(=O)N1CCN(C(=O)c2ccccc2NC(=O)c2ccc(F)cc2)CC1	MC4R ag barr 8.4
COc1cccc(CNC(=O)[C@H]2CCCN2C(=O)[C@H]2CCCN2C(=O)c2cccc(F)c2)c1	none (no result: Calb FLC, TAG inh, MC4R ag barr, MC4R antagonist, Efflux pump mplx)
Nc1nnnn1/N=C/c1cccc(Oc2ccccc2)c1	Calb FLC 78 (no result: TAG inh)
C[C@@H]1CN([C@@H](C)CO)C(=O)CCCn2cc(nn2)CO[C@H]1CN(C)C(=O)c1ccc(N2CCN(C)CC2)cc1	none (no result: Calb FLC, TAG inh, MC4R ag barr, MC4R antagonist, Efflux pump mplx)
CC(=O)c1ccc(-c2cnc3c(NC=O)cc(-c4cccc(C(=O)N(C)C)c4)cn23)cc1	none (no result: Calb FLC, Efflux pump mplx)
CC(=O)NNC(=S)NC(=O)C(c1ccccc1)c1ccccc1	Calb FLC 99 (no result: TAG inh)
O=C1c2c(-c3ccc(Br)cc3)noc2CCN1Cc1cn(-c2ccc(Cl)cc2)nn1	none (no result: Calb FLC, TAG inh, MC4R ag barr, MC4R antagonist, Efflux pump mplx)
Cc1cccc(C)c1NC(=O)C1c2ccccc2OCC(=O)N1C1CC1 (configuration not stated)	none (no result: Calb FLC, TAG inh, MC4R ag barr, MC4R antagonist, Efflux pump mplx)
COC(=O)N1C[C@H](OCCCOCc2ccccc2)[C@H]2C[C@@H]1c1ccccc1O2	none (no result: Calb FLC, TAG inh, MC4R ag barr, MC4R antagonist, Efflux pump mplx)
CC(=O)NC/C(C)=N\Nc1ccc([N+](=O)[O-])cc1	Calb FLC 113
O=C(Nc1nc(-c2ccccn2)cs1)c1cccc(-n2cnnn2)c1	TAG inh 73
O=C(O)c1ccccc1-c1ccccc1C(=O)Nc1cccc(-c2nc3ccccc3o2)c1	Calb FLC 89
Cc1ccc(S(=O)(=O)c2nc(Nc3ccccc3C#N)sc2Cl)cc1	none (no result: TAG inh)
Cc1nn(-c2ccccc2)c(C)c1/C=N/NC(=O)c1cc(-c2ccccc2)n[nH]1	TAG inh 56
Cc1nc(N2CCN(C(=O)c3ccco3)CC2)c2c3c(sc2n1)CCC3	none
C#CCOCCOCCOCCNc1nc(N2CCN(C(=O)CCCCCCCCCCNC(=O)[C@H]([C@@H](C)CC)n3cc(CCCCN=C(N)N)nn3)CC2)nc(N2CCN(C(=O)CCCCCCCCCCNC(=O)[C@H](CO)n3cc(CCCCCN)nn3)CC2)n1	MC4R antagonist 32 (no result: Calb FLC, GalR3 antag)
O=C(C(=O)N1CCN(c2cccc(Cl)c2)CC1)c1c[nH]c2ccccc12	MC4R ag barr 8.5
O=C(NCC(c1cccs1)N1CCOCC1)c1ccccc1NS(=O)(=O)c1cccc([N+](=O)[O-])c1 (configuration not stated)	none (no result: TAG inh)
Cc1[nH]n(-c2cccc3ccccc23)c(=O)c1/C=N/NC(=O)c1cccc([N+](=O)[O-])c1	Calb FLC 79.5 (no result: TAG inh)
CC(C)[C@@H]1CC2=C(C(=O)OC(C)(C)O2)[C@H](CCc2ccccc2)O1	none (no result: Calb FLC, TAG inh, MC4R ag barr, MC4R antagonist, Efflux pump mplx)
CCOC(=O)[C@]12CCC=C1N(Cc1ccccc1)C(=O)[C@H](CC(=O)NCc1ccccc1)C2	none (no result: Calb FLC, TAG inh, MC4R ag barr, MC4R antagonist, Efflux pump mplx)
N#Cc1nnn2c1nc(N)c1c(Cl)cccc12	none (no result: Calb FLC, TAG inh, MC4R ag barr, MC4R antagonist, Efflux pump mplx)
O=C(Nc1nc(-c2ccccn2)cs1)c1ccc(Br)s1	Calb FLC 93
O=C(C(=Cc1ccc(O)cc1)c1ccccc1)c1ccccc1	none (no result: Calb FLC, TAG inh, MC4R ag barr, MC4R antagonist, Efflux pump mplx)
CCCCC(=O)NC(c1cccc([N+](=O)[O-])c1)c1ccc2cccnc2c1O (configuration not stated)	TAG inh 76.2 (no result: Calb FLC, Efflux pump mplx)
CCOC(=O)c1ccc(NC(=O)c2nc[nH]c2C(=O)NCCNC(=O)c2[nH]cnc2C(=O)Nc2ccc(C(=O)OCC)cc2)cc1	TAG inh 135 (no result: Calb FLC)
O=C(COc1ccc(S(=O)(=O)N2CCCC2)cc1)N1CCN(c2ccccc2F)CC1	none (no result: TAG inh)
COc1ccc(-c2cc(C(F)(F)F)nc(N3CCCCCC3)n2)cc1	none
COc1ccc(-c2n[nH]c(C)c2-c2cnn(-c3ccccc3)c2)c(O)c1	Calb FLC 95
O=C(NCc1cccnc1)C(=O)Nc1nccs1	none (no result: TAG inh, MC4R ag barr, GalR3 antag, MC4R antagonist)
O=C(COC(=O)c1ccc(F)cc1Cl)NC1CCCCCCC1	MC4R ag barr 8.6 (no result: Calb FLC)
O=C(CSc1cccc[n+]1[O-])CSc1cccc[n+]1[O-]	Calb FLC 73
CC1CCCN(C(=O)c2cccc(S(=O)(=O)Nc3cc(C(F)(F)F)ccc3Cl)c2)C1 (configuration not stated)	Calb FLC 94.1
